Experimental data pooled from the literature.
Compare with care: the assays were run in different laboratories.
Action: inhibitor
HDAC6: Protein deacetylase HDAC6 (HDAC6, Homo sapiens, UniProt Q9UBN7)
Dihydroorotate dehydrogenase, mitochondrial, putative: Dihydroorotate dehydrogenase, mitochondrial, putative (Plasmodium vivax, UniProt A5K1N1)
KCNH2: Voltage-gated inwardly rectifying potassium channel KCNH2 (KCNH2, Homo sapiens, UniProt Q12809)

`O=C(NO)c1cncc(OS(=O)(=O)Oc2ccc(C(F)(F)F)cc2)c1` has an IC50 of 0.147 µM (HDAC6; enzyme activity; fluorescence).
With `Cc1cc(Nc2nccc(C)n2)cc(-c2cnc([C@@]3(O)CC[C@H](C(=O)NCCCNC(=O)CCc4ccc5n4[B-](F)(F)[N+]4=C(c6ccc[nH]6)C=CC4=C5)C(C)(C)C3)s2)c1` the IC50 was 0.11 µM (Tyrosine-protein kinase SYK (SYK, Homo sapiens, UniProt P43405); enzyme activity; radiometric).
`Cn1nc2c(=O)n(C3CC3)cnc2c1[C@](O)(c1cnc(C(F)(F)F)c(Cl)c1)C(F)(F)F` has an IC50 of 0.023 µM (Dihydroorotate dehydrogenase, mitochondrial, putative; enzyme activity; absorbance).
For `COc1cccc(OS(=O)(=O)Oc2cccc(C(=O)NO)c2)c1`, the IC50 was 0.092 µM (HDAC6; enzyme activity; fluorescence).
The IC50 of `CCn1cc(C)c2c(C(O)c3ccc(Cl)c(F)c3)n(C)nc2c1=O` (stereo not shown) is reported as 0.0098 µM (Dihydroorotate dehydrogenase, mitochondrial, putative; enzyme activity; absorbance).
For `CN(C)C(=O)CN1CCN(c2cnc3c(cc(C(=O)NCc4ccc(Cl)cc4)c(=O)n3CC(=O)N3CC(C)(F)C3)n2)C1=O`, the IC50 was greater than 40 µM (KCNH2; ion current; patch clamp).
For `COc1cc2c(cc1OC)CC(=O)N(CCCN(C)C[C@H]1Cc3cc(OC)c(OC)cc31)CC2`, the IC50 was 5.4 µM (Potassium/sodium hyperpolarization-activated cyclic nucleotide-gated channel 1 (Homo sapiens, UniProt O60741); ion current).
The IC50 of `O=C(NO)c1cccc(OS(=O)(=O)Oc2ccc(C(F)(F)F)cc2)c1` is reported as 0.842 µM (HDAC6; enzyme activity; fluorescence).
`O=c1oc(-c2ccco2)nc2ccccc12` has an IC50 of greater than 50 µM (Prothrombin (F2, Homo sapiens, UniProt P00734); enzyme activity; absorbance; pH 7.4).
The IC50 of `O=C(NO)c1cccc(OS(=O)(=O)Oc2ccc(-c3cccc(C(F)(F)F)c3)cc2)c1` is reported as 3.1 µM (HDAC6; enzyme activity; fluorescence).
For `CC1(F)CN(C(=O)Cn2c(=O)c(C(=O)NCc3ccc(Cl)cc3)cc3nc(N4CCOC4=O)cnc32)C1`, the IC50 was 5.62 µM (KCNH2; ion current; patch clamp).
The IC50 of `C=CS(=O)(=O)c1ccc(Nc2nc(OCC3CCCCC3)c3nc[nH]c3n2)cc1` is reported as 5.94 µM (KCNH2; ion current; patch clamp; HEK293).
`COc1ccc2c(C(=S)N(C)CC(=O)O)cccc2c1C(F)(F)F` gave an IC50 of 0.124 µM (Aldo-keto reductase family 1 member B10 (AKR1B10, Homo sapiens, UniProt O60218, K125R); enzyme activity).
`Cn1nc2c(=O)n(C3CC3)ncc2c1[C@](O)(c1cnc(C(F)(F)F)c(Cl)c1)C(F)(F)F` has an IC50 of 0.017 µM (Dihydroorotate dehydrogenase, mitochondrial, putative; enzyme activity; absorbance).
`O=C(NO)c1cc(F)cc(OS(=O)(=O)Oc2ccccc2)c1` gave an IC50 of 0.077 µM (HDAC6; enzyme activity; fluorescence).
The IC50 of `CC[C@@](O)(c1cnc(C(F)(F)F)c(Cl)c1)c1c2cnn(C3CC3)c(=O)c2nn1C` is reported as 0.019 µM (Dihydroorotate dehydrogenase, mitochondrial, putative; enzyme activity; absorbance).
For `CC1(F)CN(C(=O)Cn2c(=O)c(C(=O)NCc3ccc(Cl)cc3)cc3nc(N4CCCC4=O)cnc32)C1`, the IC50 was greater than 40 µM (KCNH2; ion current; patch clamp).
With `CCn1ncc2c([C@](O)(c3ccc(C(F)(F)F)c(Cl)c3)C3CC3)n(C)nc2c1=O` the IC50 was 0.005 µM (Dihydroorotate dehydrogenase, mitochondrial, putative; enzyme activity; absorbance).
`CN(C)C(=O)c1cc2cnc(Nc3ccc(N4CCNCC4)cn3)nc2n1C1CCCC1` gave an IC50 of greater than 10 µM (3',5'-cyclic-AMP phosphodiesterase 4D (PDE4D, Homo sapiens, UniProt Q08499); enzyme activity; TR-FRET).
